Where “and” joins values, the source holds several entries; their conditions need not be identical. Identical values can stand only once.
Key:
[1] = Relative safety was expressed as Selective index (TC50/IC50) at HSV-2 passage 3 in vero cells; assay type: functional
Summary of the method: (§1)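 SI = TC50/IC50 per passage. IC50 comes from serial passage of HSV-1 Sm44 or HSV-2 Sav in Vero cells (100 TCID50, drug added 2 h p.i., CPE read-out, triplicates). TC50 comes from uninfected Vero cells by a tetrazolium viability assay, run three times in triplicate and averaged.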

[2] = Relative safety was expressed as Selective index (TC50/IC50) at HSV-1 passage 10 in vero cells; assay type: functional; summary of the method: as §1
Vero [3] = assay: Comparative Potency (IC50s) at HSV-2 passage 3 in vero cells; assay type: functional, cell-based; details: Chlorocebus sabaeus
Summary of the method: (§2)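 Vero cells infected with 100 TCID50 of HSV-1 (Sm44) or HSV-2 (Sav); compound in DMSO diluted in medium and added 2 h post-infection, triplicates per concentration. Passaging: virus recovered from cultures at the IC50 infected fresh Vero cells, and the IC50 was redetermined each passage.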

Vero [4] = assay: Comparative Potency (IC50s) at HSV-1 passage 3 in vero cells; assay type: functional, cell-based; details: Chlorocebus sabaeus; summary of the method: as §2
Mus musculus [5] = assay: Percent Change in body weight of 5 mice when intraperitoneally administered daily once for 1 day at dose 300 mg/kg; assay type: functional; details: route intraperitoneal
[6] = Relative safety was expressed as Selective index (TC50/IC50) at HSV-1 passage 1 in vero cells; assay type: functional; summary of the method: as §1
Vero [7] = assay: Comparative Potency (IC50s) at HSV-1 passage 10 in vero cells; assay type: functional, cell-based, Chlorocebus sabaeus; summary of the method: as §2
Vero [8] = assay: Comparative Potency (IC50s) at HSV-1 passage 2 in vero cells; assay type: functional, cell-based; details: Chlorocebus sabaeus; summary of the method: as §2
Vero [9] = assay: Comparative Potency (IC50s) at HSV-1 passage 9 in vero cells; assay type: functional, cell-based; details: Chlorocebus sabaeus; summary of the method: as §2
Vero [10] = assay: Comparative Potency (IC50s) at HSV-1 passage 4 in vero cells; assay type: functional, cell-based; details: Chlorocebus sabaeus; summary of the method: as §2
Vero [11] = assay: Comparative Potency (IC50s) at HSV-1 passage 7 in vero cells; assay type: functional, cell-based; details: Chlorocebus sabaeus; summary of the method: as §2
Vero [12] = assay: Comparative Potency (IC50s) at HSV-2 passage 4 in vero cells; assay type: functional, cell-based; details: Chlorocebus sabaeus; summary of the method: as §2
Vero [13] = assay: Comparative Potency (IC50s) at HSV-2 passage 2 in vero cells; assay type: functional, cell-based; details: Chlorocebus sabaeus; summary of the method: as §2
[14] = Relative safety was expressed as Selective index (TC50/IC50) at HSV-2 passage 1 in vero cells; assay type: functional; summary of the method: as §1
Vero [15] = assay: Comparative Potency (IC50s) at HSV-1 passage 6 in vero cells; assay type: functional, cell-based; details: Chlorocebus sabaeus; summary of the method: as §2
[16] = Relative safety was expressed as Selective index (TC50/IC50) at HSV-1 passage 9 in vero cells; assay type: functional; summary of the method: as §1
[17] = Relative safety was expressed as Selective index (TC50/IC50) at HSV-1 passage 6 in vero cells; assay type: functional; summary of the method: as §1
[18] = Relative safety was expressed as Selective index (TC50/IC50) at HSV-1 passage 7 in vero cells; assay type: functional; summary of the method: as §1
[19] = Mortality in 5 mice when intraperitoneally administered daily twice for 5 days at dose 50 mg/kg; assay type: ADME, organism-based; design: dose 50 mg/kg, route intraperitoneal; details: mouse, in vivo, ip, 120 h
[20] = Relative safety was expressed as Selective index (TC50/IC50) at HSV-1 passage 2 in vero cells; assay type: functional; summary of the method: as §1
Mus musculus [21] = assay: Percent Change in body weight of 5 mice when intraperitoneally administered daily once for 7 days at dose 50 mg/kg; assay type: functional; details: route intraperitoneal
[22] = Mortality in 5 mice when intraperitoneally administered daily once for 7 days at dose 100 mg/kg; assay type: ADME, organism-based; design: dose 100 mg/kg, route intraperitoneal; details: mouse, in vivo, ip, 168 h
[23] = Relative safety was expressed as Selective index (TC50/IC50) at HSV-1 passage 8 in vero cells; assay type: functional; summary of the method: as §1
[24] = Relative safety was expressed as Selective index (TC50/IC50) at HSV-2 passage 4 in vero cells; assay type: functional; summary of the method: as §1
[25] = Relative safety was expressed as Selective index (TC50/IC50) at HSV-1 passage 3 in vero cells; assay type: functional; summary of the method: as §1
Vero [26] = assay: Comparative Potency (IC50s) at HSV-1 passage 8 in vero cells; assay type: functional, cell-based; details: Chlorocebus sabaeus; summary of the method: as §2
[27] = Relative safety was expressed as Selective index (TC50/IC50) at HSV-1 passage 5 in vero cells; assay type: functional; summary of the method: as §1
[28] = Relative safety was expressed as Selective index (TC50/IC50) at HSV-1 passage 4 in vero cells; assay type: functional; summary of the method: as §1
Vero [29] = assay: Comparative Potency (IC50s) at HSV-2 passage 1 in vero cells; assay type: functional, cell-based; details: Chlorocebus sabaeus; summary of the method: as §2
[30] = Mortality in 5 mice when intraperitoneally administered daily once for 7 days at dose 25 mg/kg; assay type: ADME, organism-based; design: dose 25 mg/kg, route intraperitoneal; details: mouse, in vivo, ip, 168 h
Vero [31] = assay: Comparative Potency (IC50s) at HSV-1 passage 5 in vero cells; assay type: functional, cell-based; details: Chlorocebus sabaeus; summary of the method: as §2
[32] = Relative safety was expressed as Selective index (TC50/IC50) at HSV-2 passage 2 in vero cells; assay type: functional; summary of the method: as §1
[33] = Mortality in 5 mice when intraperitoneally administered daily once for 7 days at dose 50 mg/kg; assay type: ADME, organism-based; design: dose 50 mg/kg, route intraperitoneal; details: mouse, in vivo, ip, 168 h
[34] = Ralative safety was expressed as Selective index (TC50/IC50) at HSV-1 passage 3 in vero cells; assay type: functional; summary of the method: as §1
[35] = Ralative safety was expressed as Selective index (TC50/IC50) at HSV-1 passage 1 in vero cells; assay type: functional; summary of the method: as §1
[36] = Ralative safety was expressed as Selective index (TC50/IC50) at HSV-1 passage 5 in vero cells; assay type: functional; summary of the method: as §1
[37] = Ralative safety was expressed as Selective index (TC50/IC50) at HSV-2 passage 3 in vero cells; assay type: functional; summary of the method: as §1
[38] = Ralative safety was expressed as Selective index (TC50/IC50) at HSV-1 passage 9 in vero cells; assay type: functional; summary of the method: as §1
[39] = Ralative safety was expressed as Selective index (TC50/IC50) at HSV-2 passage 4 in vero cells; assay type: functional; summary of the method: as §1
[40] = Ralative safety was expressed as Selective index (TC50/IC50) at HSV-2 passage 2 in vero cells; assay type: functional; summary of the method: as §1
[41] = Ralative safety was expressed as Selective index (TC50/IC50) at HSV-1 passage 10 in vero cells; assay type: functional; summary of the method: as §1
[42] = Ralative safety was expressed as Selective index (TC50/IC50) at HSV-1 passage 6 in vero cells; assay type: functional; summary of the method: as §1
[43] = Ralative safety was expressed as Selective index (TC50/IC50) at HSV-1 passage 8 in vero cells; assay type: functional; summary of the method: as §1
[44] = Ralative safety was expressed as Selective index (TC50/IC50) at HSV-1 passage 2 in vero cells; assay type: functional; summary of the method: as §1
[45] = Ralative safety was expressed as Selective index (TC50/IC50) at HSV-1 passage 4 in vero cells; assay type: functional; summary of the method: as §1
[46] = Ralative safety was expressed as Selective index (TC50/IC50) at HSV-1 passage 7 in vero cells; assay type: functional; summary of the method: as §1
[47] = Ralative safety was expressed as Selective index (TC50/IC50) at HSV-2 passage 1 in vero cells; assay type: functional; summary of the method: as §1

COc1ccc(C[C@@H](C)[C@@H](C)Cc2ccc(OC)c(OC)c2)cc1OC [TERAMEPROCOL]
Selectivity index [1]: 14.4
Selectivity index [2]: 33.5
IC50 (Vero [3]): 11.1 µM
IC50 (Vero [4]): 8.24 µM
Change (Mus musculus [5]): -2.66%
Selectivity index [6]: 13.7
IC50 (Vero [7]): 11.7 µM and 4.47 µM
IC50 (Vero [8]): 4.4 µM
IC50 (Vero [9]): 8.82 µM
IC50 (Vero [10]): 5.97 µM
IC50 (Vero [11]): 6.98 µM
IC50 (Vero [12]): 11.1 µM
IC50 (Vero [13]): 11.1 µM
Selectivity index [14]: 38.3
IC50 (Vero [15]): 6.98 µM
Selectivity index [16]: 18.1
Selectivity index [17]: 22.9
Selectivity index [18]: 22.9
Mortality [19]: 1
Selectivity index [20]: 36.4
Change (Mus musculus [21]): -2.8%
Mortality [22]: 0
Selectivity index [23]: 16.1
Selectivity index [24]: 14.4
Selectivity index [25]: 19.4
IC50 (Vero [26]): 9.91 µM
Selectivity index [27]: 24.7
Selectivity index [28]: 26.8
IC50 (Vero [29]): 4.18 µM
Mortality [30]: 0
IC50 (Vero [31]): 6.48 µM
Selectivity index [32]: 14.4
Mortality [33]: 0

Nc1nc2c(ncn2COCCO)c(=O)[nH]1 [ACYCLOVIR]
Selectivity index [34]: 50
IC50 (Vero [3]): 62.8 µM
IC50 (Vero [4]): > 88.8 µM
Selectivity index [35]: 589
Selectivity index [36]: 40
Selectivity index [37]: 70
Selectivity index [38]: 11
IC50 (Vero [8]): 37.8 µM
IC50 (Vero [9]): 379 µM
Selectivity index [39]: 50
Selectivity index [40]: 100
IC50 (Vero [10]): 138 µM
IC50 (Vero [11]): 190 µM
IC50 (Vero [12]): > 88.8 µM
IC50 (Vero [13]): > 44.4 µM
IC50 (Vero [15]): 131 µM
Selectivity index [41]: 10
Selectivity index [42]: 34
Selectivity index [43]: 23
IC50 (Vero [26]): 444 µM
Selectivity index [44]: 117
Selectivity index [45]: 32
IC50 (Vero [29]): 6.66 µM
Selectivity index [46]: 23
IC50 (Vero [31]): 111 µM
Selectivity index [47]: 667

Reference: ChEMBL document CHEMBL1131049, “Antiviral activities of methylated nordihydroguaiaretic acids. 2. Targeting herpes simplex virus replication by the mutation insensitive transcription inhibitor tetra-O-methyl-NDGA” (J Med Chem, 1998)
